The list is not random: actives were taken first. Their share in the collection is about 1.4%.
Vif inh: inhibitors of HIV Vif. HEK293T cells, Vif self-association by quenched fluorescence, imaging, 24 h. inhibition, % at 7.49 µM. 340,000 tested, 0.35% active. AID 602346; in the data active means inhibition above about 50%, passing the limit was not always enough
T cell modulator: T cell immune modulation candidate; AID 2052; 2C CD8+ T cell-vesicle binding, flow cytometry; stronger effect = lower value; 330,000 tested, 0.068% active; response (vesicle binding), % at 7 µM;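 active means response, share of CD8 T cells binding vesicles, and their 90th percentile fluorescence all below set limits, cut at about 80% in these data, passing the limit was not always enough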;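 further: values below 100% mean blocked vesicle binding to the CD8+ T cells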
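Benchmarks: naked versus QL9-loaded vesicles / Assay system: purified 2C TCR transgenic mouse naive CD8+ T cells / Technique: high-throughput flow cytometry with anti-B7-1 and anti-CD8 staining / Timing: Cell–vesicle co-incubation 1.5 h at 37 °C, staining 20 min on ice / Read-out: percent CD8+ FL2 mean versus row control / Probe or stimulus: QL9-loaded Drosophila micro-vesicles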
CASP6 VEID inh: caspase-6 (human) enzyme inhibition | P55212 | purified caspase-6, Z-VEID-R110 cleavage fluorescence | inhibition, % at 12.5 µM | 350,000 tested, 0.53% active;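 active means mean inhibition across replicates at least about 35%, with every replicate also reaching that limit, limit read from the data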;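 further: 0% = median of neutral control wells and 100% = no fluorescence left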
Target sequence (P55212 24-179 limits assumed): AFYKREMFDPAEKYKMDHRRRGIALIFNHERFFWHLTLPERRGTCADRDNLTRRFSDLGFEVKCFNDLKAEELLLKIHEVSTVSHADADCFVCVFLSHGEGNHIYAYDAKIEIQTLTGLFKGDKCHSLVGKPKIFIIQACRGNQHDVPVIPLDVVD
Target sequence (P55212 194-293 limits assumed): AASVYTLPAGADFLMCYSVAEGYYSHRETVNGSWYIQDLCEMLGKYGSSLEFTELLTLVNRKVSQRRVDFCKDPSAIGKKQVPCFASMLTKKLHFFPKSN
Myeloid diff 2: promotes myeloid progenitor differentiation. 360,000 tested, 1% active. AID 624256. calls only at 10 µM. ER-HoxA9 myeloid progenitors, lysozyme-GFP differentiation, flow cytometry;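 active means normalized GFP-positive differentiation at or above the plate's own cutoff, the solvent-only control mean plus 3 SD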;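 further: cells exposed to compound for four days before flow analysis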
Myeloid diff CP1: compounds promoting myeloid differentiation; shares compounds with Myeloid diff 2; ER-HoxA9 myeloid progenitors, GFP/Mac1 double-positive flow; calls only; 2,300 tested, 2% active;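 active means share of green or green-and-red cells above 9 and 9% in run 1 or 4 and 3% in run 2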
GFP autofluor: flagged as fluorescent in myeloid differentiation counter-screen; shares compounds with Myeloid diff 2; ER-HoxA9 myeloid progenitors, no estrogen, GFP autofluorescence flow cytometry; vehicle wells 0%, positive control 100%; fluorescence response, % (test concentration not listed); 2,300 tested, 7.4% active; AID 651707;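 active means over 5% cells positive for green fluorescent reporter, or over 2% positive for both it and APC stain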;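 further: range taken on the double positive population between DMSO and positive control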
* = called active by the depositor; i = inactive; / = no result shown; + = active, no number.

SMILES | Vif inh | T cell modulator | CASP6 VEID inh | Myeloid diff 2 | Myeloid diff CP1 | GFP autofluor
COc1ccc(Cc2nc3ccc(C(=O)NC(C)C)cc3o2)cc1 | -1 | 270 | 0 | i | i | 0
CC1(C)CC(=O)C2=C(C1)N(Cc1ccco1)C(=O)C2(NC(=O)C1CCCCC1)C(F)(F)F (centres undefined) | 17 | 565 | / | i | i | 0
Cc1ccc(NC(=S)N(CCCN2CCCC2)Cc2cccn2Cc2ccc(Cl)cc2)cc1Cl | -1 | 380 | -22 | + | i | 0
C[C@@H]1CC=C[C@H]2[C@H]1C(=O)N(Cc1ccccc1)[C@H]2c1ccc(-c2ccc(F)cc2)cc1F | -2 | 190 | -1 | i | i | 0
COc1cc(CSc2nnnn2-c2ccc(C)cc2)cc(OC)c1OC | -14 | 840 | / | i | i | 0
COc1ccc(NC(=O)N(C)C[C@@H]2OCCCC[C@@H](C)Oc3ccc(NC(=O)Nc4ccc(F)cc4)cc3C(=O)N([C@@H](C)CO)C[C@@H]2C)cc1 | / | / | -1 | / | / | /
CC(=O)Nc1cccc(-c2ccnc3c2CC(C)(C(=O)NCc2ccc(N(C)C)cc2)O3)c1 (centres undefined) | -6 | / | 2 | + | i | 0
CN1C(=O)/C(=C/c2cn(CC(=O)N3CCCCC3)c3ccccc23)NC1=S | -11 | i | 1 | + | i | 97*
CN1CCN(C(=O)C2=C[C@H](C3CC3)C[C@H](OCCCCO)O2)CC1 | / | / | 0 | / | / | /
Cc1ccc(NC2=NCCCCC2)cc1C | 11 | 210 | / | + | i | 0
C[C@@H]1CN([C@@H](C)CO)C(=O)c2cc(NC(=O)CCC(F)(F)F)ccc2O[C@@H](C)CCCCO[C@@H]1CN(C)C(=O)Nc1ccc2c(c1)OCO2 | / | / | 2 | / | / | /
CCOc1ccc2nc(N3C(=O)/C(=C/c4ccccc4)NC3=S)sc2c1 | 4 | 240 | -2 | i | / | /
CC1CCCCC1NC(=O)C(=O)NCC1CCCO1 (centres undefined) | -8 | 162 | / | i | i | 0
COc1ccccc1N1CCN(S(=O)(=O)c2ccc3c(c2)NC(=O)C(C)S3)CC1 (centres undefined) | -5 | 226 | -5 | i | / | /
COc1cccc(-c2ccc3c(c2)[C@H]2[C@H](CCN2C(=O)c2cccc(F)c2)[C@H](CO)N3)c1 | / | / | -1 | / | / | /
Cc1ccc2c(c1)CCCN2C(=O)c1ccc2c(c1)OCO2 | 0 | 370 | / | i | i | 0
COC(=O)CNC(=O)C1CCN(S(=O)(=O)c2cccc3nsnc23)CC1 | -4 | 431 | 3 | i | / | /
O=C(C[C@H]1CC[C@@H]2[C@H](COC[C@@H](O)CN2CCc2ccccc2)O1)NCc1ccc(F)cc1 | / | / | -2 | / | / | /
Cc1cccn2c(=O)c(/C=C3\SC(=S)NC3=O)c(NCCCN3CCOCC3)nc12 | 83* | 112 | 2 | + | i | 1
COc1ccc(NC(=O)N(C)C[C@H]2Oc3ccc(NS(=O)(=O)c4ccc(Cl)cc4)cc3CC(=O)N([C@@H](C)CO)C[C@@H]2C)cc1 | / | / | 2 | / | / | /
CCOc1ccc(NS(=O)(=O)c2cc(C(=O)N3CCCC3)ccc2Cl)cc1 | 13 | 222 | -4 | i | / | /
COn1c(=O)c(-c2ccc(C)cc2)[n+]([O-])c2ccccc21 | 5 | 233 | -1 | i | / | /
C[C@@H]1CCCCO[C@@H](CN(C)S(=O)(=O)c2cn(C)cn2)[C@@H](C)CN([C@@H](C)CO)C(=O)c2cc(NS(=O)(=O)c3ccccc3)ccc2O1 | / | / | -3 | / | / | /
C[C@@H]1CN([C@@H](C)CO)C(=O)c2cc(C3=CCCCC3)cnc2O[C@@H]1CN(C)Cc1ccccn1 | / | / | 2 | / | / | /
COc1ccc(NC(C)(C)c2nnnn2-c2c(C)cccc2C)cc1 | 19 | 254 | -3 | i | i | 0
SMILES | Vif inh | T cell modulator | CASP6 VEID inh | Myeloid diff 2 | Myeloid diff CP1 | GFP autofluor
Clc1cccc(OCc2nc(-c3ccncc3)n[nH]2)c1 | -1 | 276 | 0 | i | i | 0
O=C(NCCN1CCc2ccccc2C1)C1CCN(S(=O)(=O)N2CCCCC2)CC1 | -10 | / | -4 | i | i | 0
CCN(CC)CCNC(=O)c1cn(C)c2ccc(S(=O)(=O)N(C)C3CCCCC3)cc2c1=O | -5 | 210 | -4 | i | i | 0
CC(C)NC(=O)N1CC2(C1)[C@H](c1ccccc1)[C@@H](CO)N2C(=O)C1CCC1 | / | / | 1 | / | / | /
NNc1nc2cccnc2n(CCNc2ncc(C(F)(F)F)cc2Cl)c1=O | -10 | 259 | 2 | i | i | 2
COc1ccc2cc(CN(Cc3ccco3)C(c3nnnn3C3CCCCC3)C(C)C)c(=O)[nH]c2c1 (centres undefined) | / | 146 | / | + | i | 1
COc1ccc(Oc2nccc(OC)c2C#N)cc1 | 34 | 584 | -1 | i | / | /

High-throughput results as filed in PubChem.
